Measurements reported in ChEMBL document CHEMBL1156469 (2007).
Activity calls are given as the source filed them. The calls are words filed in the database; no cut-off is given here.

Key:
[1] = test system: Rattus norvegicus; assay: Increase in serum BMP2 levels in ovariectomized Wistar rat at 10 mg/kg, po after 10 weeks by ELISA relative to sham operated control; type: functional, organism-based; design: dose 10 mg/kg
In short: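 Ovariectomized rats given indicated doses or estrogen by oral feeding; serum BMP-2 by ELISA 10 weeks after surgery; compared with sham-operated group; n = 8/group, means ± S.D.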

[2] = test system: Osteoblast; assay: Effect on transforming growth factor beta 3 gene expression in rat primary osteoblast cells assessed as expression ratio of treated to untreated control by microarray analysis; type: functional
In short: (§1)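 Resveratrol-treated and vehicle-treated primary osteoblasts were profiled on a mouse osteogenesis-focused cDNA array (GEArray Q series) built to track gene expression during osteogenic differentiation. Each gene's signal in treated cells was expressed as a ratio to untreated control.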

[3] = test system: Osteoblast; assay: Effect on tumor necrosis factor gene expression in rat primary osteoblast cells assessed as expression ratio of treated to untreated control by microarray analysis; type: functional
In short: (§2)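 GEArray Q series Mouse Osteogenesis cDNA array profiling osteogenic-differentiation genes in treated versus vehicle-treated primary osteoblasts.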

[4] = test system: MC3T3-E1; assay: Inhibition of antiapoptotic activity in mouse MC3T3-E1 cells at 1 uM after 48 hrs in presence of BMP2-specific neutralizing antibody; type: functional, cell-based
[5] = target: Forkhead box protein O3 (Homo sapiens) (UniProt O43524); assay: Reversal of induction of FOXO3a activity in human MDA-MB-231 cells transfected with FOXO3a-specific small interfering RNA; type: cell-based
Chain of Forkhead box protein O3 (Homo sapiens) (O43524 whole entry): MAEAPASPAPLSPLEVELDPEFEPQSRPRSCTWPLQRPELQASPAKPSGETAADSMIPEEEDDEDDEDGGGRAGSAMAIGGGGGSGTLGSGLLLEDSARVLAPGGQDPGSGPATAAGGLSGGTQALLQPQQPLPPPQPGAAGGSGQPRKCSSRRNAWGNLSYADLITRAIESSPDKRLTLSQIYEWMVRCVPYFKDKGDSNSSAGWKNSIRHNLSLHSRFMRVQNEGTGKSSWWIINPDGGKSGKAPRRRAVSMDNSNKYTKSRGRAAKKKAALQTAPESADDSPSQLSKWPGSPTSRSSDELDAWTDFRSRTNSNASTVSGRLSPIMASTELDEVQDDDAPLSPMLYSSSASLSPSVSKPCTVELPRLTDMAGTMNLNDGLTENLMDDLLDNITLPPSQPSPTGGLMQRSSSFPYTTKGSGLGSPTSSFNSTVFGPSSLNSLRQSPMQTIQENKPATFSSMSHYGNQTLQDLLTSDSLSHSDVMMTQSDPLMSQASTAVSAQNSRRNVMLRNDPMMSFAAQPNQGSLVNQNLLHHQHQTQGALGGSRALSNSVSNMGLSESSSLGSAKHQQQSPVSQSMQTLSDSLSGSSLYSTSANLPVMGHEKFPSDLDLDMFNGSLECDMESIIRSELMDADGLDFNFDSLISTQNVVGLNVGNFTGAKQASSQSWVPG

[6] = Reversal of increase in pBMP2 expression in mouse MC3T3-E1 cells expressing small interfering RNA for FOXA1 protein at 1 uM by luciferase method; type: functional, cell-based
[7] = test system: MDA-MB-231; assay: Antiproliferative activity against human MDA-MB-231 cells at 1 uM by flow cytometry; type: functional, cell-based
In short: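 Proliferation was measured by DNA flow cytometry. Incubations were run in triplicate across three separate experiments, and values are means ± S.D.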

[8] = test system: Osteoblast; assay: Effect on bone morphogenetic protein 5 gene expression in rat primary osteoblast cells assessed as expression ratio of treated to untreated control by microarray analysis; type: functional
[9] = test system: MC3T3-E1; assay: Induction of ER association with BMP2 promoter in mouse MC3T3-E1 cells at 1 uM by ChiP assay; type: functional, cell-based
In short: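 MC3T3-E1 cells ± 1 μm, formaldehyde-fixed; ChIP with transcription factor antibodies and protein G magnetic beads; BMP-2 promoter quantified by real-time PCR (45 cycles); ratio of IP to input Ct values.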

[10] = test system: Osteoblast; assay: Increase in osteocalcin mRNA levels in rat primary osteoblast cells at 1 uM after 72 hrs by RT-PCR; type: functional, cell-based
In short: (§3)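 Cells treated with 1 μm for 72 h; osteocalcin and osteopontin mRNA by RT-PCR, 30 cycles (95/52/72 °C, 1 min each), ethidium bromide–stained agarose gels; repeated at least twice from at least two cDNA preparations.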

[11] = test system: Osteoblast; assay: Increase in osteopontin mRNA levels in rat primary osteoblast cells at 1 uM after 72 hrs by RT-PCR; type: functional, cell-based; in short: as §3
[12] = test system: MC3T3-E1; assay: Increase in osteopontin levels in mouse MC3T3-E1 cells at 1 uM after 72 hrs by ELISA; type: functional, cell-based
In short: (§4)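 Cells treated with 1 μm for 72 h; osteocalcin or osteopontin in culture medium by sandwich ELISA, HRP-streptavidin/TMB, 450 nm; percent change versus untreated control.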

[13] = test system: MG-63; assay: Increase in osteopontin levels in human MG63 cells at 1 uM after 72 hrs by ELISA; type: functional, cell-based; in short: as §4
[14] = test system: Osteoblast; assay: Inhibition of TNF-alpha-induced apoptosis in rat primary osteoblast cells after 24 hrs by flow cytometry; type: functional, cell-based
In short: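 Cells washed in PBS, held 30 min in 0.5% Triton X-100/PBS/0.05% RNase A, then propidium iodide (50 μg/ml) added and kept on ice 15–30 min. Apoptosis is the hypodiploid fraction below the G0/G1 peak, by flow cytometry. Run in triplicate and repeated on three occasions.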

[15] = test system: T47D; assay: Reduction in anchorage-independent colony formation of human T47D cells at 1 uM by soft agar colony forming assay; type: functional, cell-based
In short: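 Seeded in 0.35% noble agar in DMEM/10% FBS over a 0.7% agar bed. Colonies of at least 50 μm counted after 3 weeks under a dissecting microscope, six replicates per treatment. Three separate experiments.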

[16] = test system: MCF7; assay: Antitumor activity against human MCF7 cells xenografted in SCID mouse orthotropic model assessed as inhibition of 17beta estradiol-induced tumor formation at 10 mg/kg for 2 days; type: functional; design: scale not given: the % may be the effect or the level left
In short: (§5)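 Tumor cells were inoculated orthotopically into the mammary fat pad of 6-week-old female SCID mice. […] Tumor volume was calculated as LW2/2. Tumor formation was scored as mice with tumors per total (20 per group), and tumor weight as mean ± S.D. Groups were compared by one-way ANOVA with LSD post-hoc comparisons.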

[17] = test system: MCF7; assay: Antitumor activity against human MCF7 cells xenografted in SCID mouse orthotropic model assessed as inhibition of 17beta estradiol-induced tumor weight at 10 mg/kg for 2 days; type: functional; design: scale not given: the % may be the effect or the level left; in short: as §5
[18] = test system: Osteoblast; assay: Increase in BMP2 levels in rat primary osteoblast cells at 1 uM after 48 hrs by ELISA; type: functional, cell-based
In short: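 Culture medium collected after 48 h treatment at indicated concentrations; BMP-2 sandwich ELISA, 2 h room temperature incubation, HRP-streptavidin with TMB, absorbance at 450 nm; expressed as percent change versus untreated control.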

[19] = test system: Osteoblast; assay: Effect on fibroblast growth factor receptor 3 gene expression in rat primary osteoblast cells assessed as expression ratio of treated to untreated control by microarray analysis; type: functional
[20] = test system: Osteoblast; assay: Effect on fibronectin 1 gene expression in rat primary osteoblast cells assessed as expression ratio of treated to untreated control by microarray analysis; type: functional
[21] = test system: Osteoblast; assay: Effect on histone H1 gene expression in rat primary osteoblast cells assessed as expression ratio of treated to untreated control by microarray analysis; type: functional; in short: as §1
[22] = test system: Osteoblast; assay: Effect on integrin alpha 2 gene expression in rat primary osteoblast cells assessed as expression ratio of treated to untreated control by microarray analysis; type: functional; in short: as §1
[23] = test system: Osteoblast; assay: Increase in bone morphogenetic protein 2 gene expression in rat primary osteoblast cells assessed as expression ratio of treated to untreated control by microarray analysis; type: functional; in short: as §2
[24] = test system: Osteoblast; assay: Effect on bone morphogenetic protein 3 gene expression in rat primary osteoblast cells assessed as expression ratio of treated to untreated control by microarray analysis; type: functional
[25] = test system: Osteoblast; assay: Effect on bone morphogenetic protein 8b gene expression in rat primary osteoblast cells assessed as expression ratio of treated to untreated control by microarray analysis; type: functional
[26] = test system: Osteoblast; assay: Effect on bone morphogenetic protein receptor 1B gene expression in rat primary osteoblast cells assessed as expression ratio of treated to untreated control by microarray analysis; type: functional
[27] = test system: Osteoblast; assay: Effect on procollagen 4 alpha 2 gene expression in rat primary osteoblast cells assessed as expression ratio of treated to untreated control by microarray analysis; type: functional; in short: as §1
[28] = test system: Osteoblast; assay: Effect on procollagen 4 alpha 6 gene expression in rat primary osteoblast cells assessed as expression ratio of treated to untreated control by microarray analysis; type: functional; in short: as §1
[29] = test system: Osteoblast; assay: Effect on integrin alpha 2b gene expression in rat primary osteoblast cells assessed as expression ratio of treated to untreated control by microarray analysis; type: functional; in short: as §1
[30] = test system: Osteoblast; assay: Effect on MAD homolog 4 gene expression in rat primary osteoblast cells assessed as expression ratio of treated to untreated control by microarray analysis; type: functional
[31] = test system: Osteoblast; assay: Effect on matrix metalloprotease 13 gene expression in rat primary osteoblast cells assessed as expression ratio of treated to untreated control by microarray analysis; type: functional; in short: as §1
[32] = test system: Osteoblast; assay: Effect on procollagen 1 alpha 2 gene expression in rat primary osteoblast cells assessed as expression ratio of treated to untreated control by microarray analysis; type: functional; in short: as §1

Structure (SMILES): Oc1ccc(/C=C/c2cc(O)cc(O)c2)cc1 [RESVERATROL]
- Activity [1]: Active
- Ratio [2]: 2.56
- Ratio [3]: 0.46
- Activity [4]: Active
- Activity [5]: Active
- Activity [6]: Active
- Activity [7]: Active
- Ratio [8]: 0.97
- Activity [9]: Active
- Activity [10]: Active
- Activity [11]: Active
- Activity [12]: Active
- Activity [13]: Active
- Activity [14]: Active
- Activity [15]: Active
- Activity [16]: 40%
- Activity [17]: 54.6%
- Activity [18]: Dose-dependent effect
- Ratio [19]: 0.9
- Ratio [20]: 8.76
- Ratio [21]: 0.44
- Ratio [22]: 2.24
- Ratio [23]: 12.75
- Ratio [24]: 0.27
- Ratio [25]: 1.82
- Ratio [26]: 2.63
- Ratio [27]: 4.48
- Ratio [28]: 3.689
- Ratio [29]: 0.57
- Ratio [30]: 2.63
- Ratio [31]: 0.64
- Ratio [32]: 8.24
